How the values were obtained:
[1] = species on record: Homo sapiens; test: Inhibition of heparin-induced alexa red-labelled tau K18PL mutant aggregation after 6 hrs by thioflavin-T fluorescence assay relative to control
In short: (§1)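 Heparin-induced fibrillization of tau K18 fragment (residues 244–369) carrying P301L, with tau at 20 μM in sodium acetate buffer. Fibril formation was read by thioflavin-T fluorescence. IC50 came from sigmoidal fitting of concentration-response data, each concentration in triplicate. Values are from a single fit, or the mean of 2 or more analyses where marked.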

[2] = species on record: Homo sapiens; test: Inhibition of heparin-induced tau K18PL mutant aggregation assessed as soluble tau fragment level at 50 uM after 5 days by SDS-PAGE analysis
In short: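 Secondary centrifugation assay. Heparin-induced K18 P301L tau fibrillization mixtures with compound at 50 μM were centrifuged. Soluble and insoluble fractions were analysed by SDS-PAGE to give the percentage of tau remaining soluble.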

[3] = Inhibition of heparin-induced alexa red-labelled tau K18PL mutant aggregation after 6 hrs by thioflavin-T fluorescence assay; parameters: species or system Homo sapiens; in short: as §1
[4] = test system: Plasma; test: (§2) Drug uptake in B6C3F1 mouse plasma at 5 mg/kg, ip after 1 hr; assay type: ADME, organism-based; parameters: dose 5 mg/kg, route intraperitoneal; settings: mouse, in vivo, 1 h, BLD = below limit of detection
In short: (§3)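 Single i.p. dose of 5 mg/kg, sacrifice 1 h later. Perfused brain hemispheres were homogenized in 10 mM ammonium acetate pH 5.7 (50% w/v). EDTA plasma was taken. Brain homogenate or plasma was extracted with acetonitrile and analysed by LC-MS/MS (MRM) against matrix standard curves. Brain-to-plasma ratio was taken from total levels.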

[5] = test system: Brain; test: (§4) Drug uptake in B6C3F1 mouse brain at 5 mg/kg, ip after 1 hr; assay type: ADME, organism-based; parameters: dose 5 mg/kg, route intraperitoneal; settings: mouse, in vivo, 1 h, BLD = below limit of detection; in short: as §3
[6] = as §2; assay type: ADME, organism-based; parameters: dose 5 mg/kg, route intraperitoneal; settings: B6C3F1, mouse, plasma; in short: as §3
[7] = test system: Brain; test: Fraction unbound in mouse brain homogenate at 1 uM after 5 hrs by equilibrium dialysis; assay type: ADME, tissue-based
In short: (§5)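 Rapid equilibrium dialysis. Compound at 1 μM in mouse plasma or brain homogenate, each diluted threefold with 100 mM sodium phosphate pH 7.4. Triplicate samples dialysed against the same buffer for 5 h at 37 °C with shaking. Both sides were matrix-matched, extracted with acetonitrile and run by LC-MS/MS. fu is buffer response over sample response; brain fu was corrected for tissue dilution.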

[8] = test system: Mus musculus; test: Ratio of drug level in brain to plasma in B6C3F1 mouse at 5 mg/kg, ip after 1 hr
[9] = as §4; assay type: ADME, organism-based; parameters: dose 5 mg/kg, route intraperitoneal; settings: B6C3F1, mouse, brain, read-out: Drug uptake; in short: as §3
[10] = Ratio of fraction unbound in brain homogenate to plasma in mouse at 1 uM after 5 hrs by equilibrium dialysis; assay type: ADME, tissue-based; in short: as §5

Compound | Imax [1] [%] | inhibition [2] [%] | IC50 [3] [µM] | Cp [4] | Drug uptake [5] | concentration at 1 h [6] [ng/mL] | Fu [7] [%] | BPR [8] | concentration at 1 h [9] [ng/g] | Ratio [10]
CC(C)NC(=O)c1nn(-c2cccc(Cl)c2)c(=O)c2c(N)scc12 | 82 | 73 | 3.2 |  |  |  |  |  |  | 
CCOC(=O)c1nn(-c2ccc(Cl)cc2)c(=O)c2c(N)sc(Br)c12 | 92 | 62 | 4 |  |  |  |  |  |  | 
Cc1n[nH]c(=O)c2c(N)scc12 | 87 | 81 | 8 | BLD | BLD |  |  |  |  | 
Cc1nn(C2CCCCC2)c(=O)c2c(N)scc12 | 65 | 86 | 31.6 |  |  |  |  |  |  | 
CCOC(=O)C1=NN(c2ccc(Cl)cc2)C(=O)C(C#N)C1C (stereo not given) | 4.4 | 21 |  |  |  |  |  |  |  | 
Cc1nn(-c2cccnc2)c(=O)c2c(N)scc12 | 74 | 84 | 4 |  |  |  |  |  |  | 
Nc1scc2c(C(=O)NCC(F)(F)F)nn(-c3ccc(F)cc3)c(=O)c12 | 83 | 75 | 8 |  |  | 401 | 3.2 | 1.59 | 637 | 2.31
CC(C)NC(=O)c1nn(-c2ccc(OC(F)(F)F)cc2)c(=O)c2c(N)scc12 | 67 | 42 | 15.8 |  |  |  |  |  |  | 
CCOC(=O)c1nn(-c2ccc(C(F)(F)F)cc2)c(=O)c2c(N)scc12 | 48 | 27 |  |  |  |  |  |  |  | 
O=C(O)c1nn(-c2ccc(F)cc2)c(=O)c2c1CSC2=O | 92 | 87 | 2.5 |  |  |  |  |  |  | 
Nc1scc2c(C(=O)O)nn(-c3ccc(O)cc3)c(=O)c12 | 84 | 70 | 4 |  |  |  |  |  |  | 
Nc1scc2c(C(=O)O)nn(-c3ccc(OC(F)(F)F)cc3)c(=O)c12 | 92 | 71 | 1.6 |  |  |  |  |  |  | 
CCOC(=O)c1c(C(=O)c2ccccc2)csc1N | 29 | 6.5 |  |  |  |  |  |  |  | 
CCOC(=O)c1nn(-c2ccc(OC(F)(F)F)cc2)c(=O)c2c(N)scc12 | 41 | 29 |  |  |  |  |  |  |  | 
Cc1nn(Cc2ccccc2)c(=O)c2c(N)scc12 | 89 | 73 | 1.6 |  |  | 78 | 5.1 | 0.6 | 48 | 0.77
CCOC(=O)c1nn(-c2cccc(Cl)c2)c(=O)c2c(N)scc12 | 82 | 73 | 3.2 |  |  |  |  |  |  | 
CC(C)n1nc(-c2ccccc2)c2csc(N)c2c1=O | 89 | 92 | 19.9 |  |  |  |  |  |  | 
Nc1scc2c(C(=O)NC3CC3)nn(-c3ccc(C(F)(F)F)cc3)c(=O)c12 | 64 | 83 | 6.3 |  |  |  |  |  |  | 
Cc1nn(CC(F)(F)F)c(=O)c2c(N)scc12 | 81 | 78 | 10 |  |  |  |  |  |  | 
CC(C)NC(=O)c1nn(-c2ccc(O)cc2)c(=O)c2c(N)scc12 | 86 | 84 | 15.8 |  |  | 150 |  | 0.098 | 14.1 | 

Compound | Imax [1] [%] | inhibition [2] [%] | IC50 [3] [µM] | Cp [4] | Drug uptake [5] | concentration at 1 h [6] [ng/mL] | Fu [7] [%] | BPR [8] | concentration at 1 h [9] [ng/g] | Ratio [10]
CC(C)c1ccc(-n2nc(C(=O)NC3CC3)c3csc(N)c3c2=O)cc1 | 82 | 86 | 4 |  |  |  |  |  |  | 
Cc1nn(-c2ccccn2)c(=O)c2c(N)scc12 | 85 | 78 | 2 |  |  | 61 |  | 0.116 | 7.5 | 
Cc1nn(-c2ccc(Cl)cc2)c(=O)c2c(N)scc12 | 85 | 70 | 2 |  |  |  |  |  |  | 
Nc1scc2c(C(=O)O)nn(-c3ccccc3Cl)c(=O)c12 | 86 | 64 | 3.2 |  |  |  |  |  |  | 
CCOC(=O)c1nn(-c2ccccc2Cl)c(=O)c2c(N)scc12 | 75 | 71 | 2 |  |  |  |  |  |  | 
Nc1scc2c(C(=O)O)nn(-c3cccc(Cl)c3)c(=O)c12 | 92 | 73 | 1.6 |  |  |  |  |  |  | 
Nc1scc2c(C(=O)O)nn(-c3ccc(C(F)(F)F)cc3)c(=O)c12 | 88 | 83 | 19.9 |  |  |  |  |  |  | 
CCOC(=O)c1nn(-c2ccc(Cl)cc2)c(=O)c2c(NC)scc12 | 39 | 51 |  |  |  |  |  |  |  | 
CCOC(=O)c1nn(-c2ccc(C(C)C)cc2)c(=O)c2c(N)scc12 | 8 | 17 |  |  |  |  |  |  |  | 
CCOC(=O)c1nn(-c2ccc(Cl)cc2)c(=O)c2c(N)sc(Cl)c12 | 88 | 65 | 2 |  |  |  |  |  |  | 
CCOC(=O)c1nn(-c2ccc(F)cc2)c(=O)c2c(N)scc12 | 77 | 63 | 1 |  |  |  |  |  |  | 
CCOC(=O)c1nn(-c2ccc(Cl)cc2)c(=O)c2c1C(O)NC2=O (stereo not given) | 57 | 15 |  |  |  |  |  |  |  | 
CC(C)NC(=O)c1nn(-c2ccc(F)cc2)c(=O)c2c(N)scc12 | 89 | 77 | 1.6 |  |  | 110 | 2.9 | 2.68 | 280 | 1.3
Cc1nn(C(C)C)c(=O)c2c(N)scc12 | 95 | 17 | 19.9 |  |  |  |  |  |  | 
Nc1scc2c(C(=O)NC3CC3)nn(-c3ccccc3Cl)c(=O)c12 | 68 | 44 |  |  |  |  |  |  |  | 
Cc1nn(C)c(=O)c2c(N)scc12 | 82 | 76 | 2.5 |  | BLD | 10 |  |  |  | 
Nc1scc2c(C(=O)O)nn(-c3ccc(F)cc3)c(=O)c12 | 84 | 83 | 2 |  |  |  |  |  |  | 
Nc1scc2c(-c3ccccc3)nn(CC(F)(F)F)c(=O)c12 | 103 | 82 | 6.3 |  |  |  |  |  |  | 
CC(C)NC(=O)c1nn(-c2ccc(Cl)cc2)c(=O)c2c1CSC2=O | 96 | 85 | 10 |  |  | 4700 |  | 0.0035 | 16.3 | 
CCOC(=O)c1nn(-c2ccc(O)cc2)c(=O)c2c(N)scc12 | 81 | 69 | 5 |  |  |  |  |  |  | 
